# Assays:
# [1] = target: NACHT, LRR and PYD domains-containing protein 3 (Homo sapiens, UniProt Q96P20); assay: Inhibition of NLRP3 in human PBMC cells assessed as inhibition of LPS and ATP-induced IL-1beta production; type: cell-based
# [2] = Inhibition of IL-6 production in human PBMC
# [3] = Inhibition of TNFalpha production in human PBMC
# [4] = Effective permeability of compound by PAMPA; type: ADME; conditions: read-out: Peff
# [5] = Stability in mouse blood assessed as compound remaining measured after 1 hr; type: ADME, tissue-based; conditions: read-out: Stabilty
# In short: (§1)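 Compound incubated in whole blood (human or mouse) at 37° C for one hour; stability expressed as percentage of compound remaining.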
# [6] = Stability in human blood assessed as compound remaining measured after 1 hr; type: ADME, tissue-based; conditions: read-out: Stabilty; in short: as §1
# Sequence of NACHT, LRR and PYD domains-containing protein 3 (Q96P20 whole entry, the tested form may be a part): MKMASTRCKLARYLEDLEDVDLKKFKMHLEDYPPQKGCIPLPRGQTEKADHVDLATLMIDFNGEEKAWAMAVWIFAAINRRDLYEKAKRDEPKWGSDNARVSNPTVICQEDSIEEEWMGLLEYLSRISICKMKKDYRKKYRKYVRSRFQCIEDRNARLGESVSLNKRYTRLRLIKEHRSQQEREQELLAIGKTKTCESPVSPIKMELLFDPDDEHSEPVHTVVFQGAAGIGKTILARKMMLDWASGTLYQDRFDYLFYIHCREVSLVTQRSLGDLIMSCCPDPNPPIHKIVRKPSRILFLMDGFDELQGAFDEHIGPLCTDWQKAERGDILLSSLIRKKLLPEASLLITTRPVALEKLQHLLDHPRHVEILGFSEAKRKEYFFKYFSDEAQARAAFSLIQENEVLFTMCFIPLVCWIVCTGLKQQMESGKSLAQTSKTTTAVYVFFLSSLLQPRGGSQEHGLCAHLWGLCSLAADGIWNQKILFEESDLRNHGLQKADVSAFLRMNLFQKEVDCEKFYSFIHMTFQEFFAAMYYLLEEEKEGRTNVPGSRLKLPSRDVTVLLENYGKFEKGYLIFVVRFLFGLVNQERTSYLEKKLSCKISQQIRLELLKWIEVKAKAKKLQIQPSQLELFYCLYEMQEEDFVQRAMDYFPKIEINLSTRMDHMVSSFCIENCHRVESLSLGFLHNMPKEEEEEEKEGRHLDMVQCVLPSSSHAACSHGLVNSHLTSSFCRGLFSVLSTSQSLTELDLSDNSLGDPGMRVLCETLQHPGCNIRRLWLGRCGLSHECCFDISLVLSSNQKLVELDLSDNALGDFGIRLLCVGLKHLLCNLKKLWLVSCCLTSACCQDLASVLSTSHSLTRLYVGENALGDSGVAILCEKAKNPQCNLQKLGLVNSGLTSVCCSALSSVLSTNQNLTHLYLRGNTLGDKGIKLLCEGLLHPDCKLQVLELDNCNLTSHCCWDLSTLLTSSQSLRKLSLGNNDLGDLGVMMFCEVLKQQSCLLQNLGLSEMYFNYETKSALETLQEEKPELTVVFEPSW
IC50 [1] [µM],SMILES,further results
> 20,CC(C)(O)c1coc(S(=O)(=O)NC(=O)Nc2ccccc2)c1,
> 20,O=C(CS(=O)(=O)Nc1ccccc1)Nc1c2c(cc3c1CCC3)CCC2,
> 20,Cc1nc(CNC(=O)Nc2c3c(cc4c2CCC4)CCC3)no1,
> 20,CC(C)(O)c1coc(S(=O)(=O)NC(=O)Nc2cccc3c2CCC3)c1,
> 20,COC(=O)[C@@H](Cc1ccncc1)NC(=O)Nc1c2c(cc3c1CCC3)CCC2,
> 20,COC(=O)C(C)(C)NC(=O)Nc1c2c(cc3c1CCC3)CCC2,
> 20,CN(C)C(=O)CNC(=O)Nc1c2c(cc3c1CCC3)CCC2,
> 20,O=C(CNS(=O)(=O)c1ccccc1)Nc1c2c(cc3c1CCC3)CCC2,
> 20,CCOC(=O)CNC(=O)Nc1c2c(c(Cl)c3c1CCC3)CCC2,
> 20,O=C(O)CNC(=O)Nc1c2c(cc3c1CCC3)CCC2,
> 20,COC(=O)CC(=O)Nc1c2c(cc3c1CCC3)CCC2,
> 20,CCOC(=O)CNC(=O)Nc1c2c(nc3c1CCC3)CCC2,
> 20,CC(C)(C)OC(=O)CNC(=O)Nc1c2c(cc3c1CCC3)CCC2,
,CC(C)(O)c1coc(S(=O)(=O)[N-]C(=O)Nc2c3c(cc4c2CCC4)CCC3)c1.[Na+],IC50 [2]: > 40 µM; IC50 [3]: > 40 µM; Papp [4]: < 0.0003 ×10⁻⁶ cm/s
> 20,CCOC(=O)CNC(=O)Nc1c(C)cccc1C,
> 20,Cc1nnc(CNC(=O)Nc2c3c(cc4c2CCC4)CCC3)o1,
,CCOC(=O)[C@@H](Cc1ncccn1)NC(=O)Nc1c2c(cc3c1CCC3)CCC2,IC50 [2]: 4.3 µM; IC50 [3]: 2.7 µM; Papp [4]: 8.2 ×10⁻⁶ cm/s; remaining at 1 h [5]: 0%; remaining at 1 h [6]: 92.4%
> 20,CNC(=O)CNC(=O)Nc1c2c(cc3c1CCC3)CCC2,
> 20,O=C(O)CC(=O)Nc1c2c(cc3c1CCC3)CCC2,
> 20,CCOC(=O)CNC(=O)NC(c1ccccc1)c1ccccc1,
> 20,CCOC(=O)CNC(=O)Nc1c2c(cc3c1CCC3)CCCC2,
> 20,CCOC(=O)CNC(=O)NC12CC3CC(CC(C3)C1)C2,
> 20,COC(=O)C(CCc1ccccc1)NC(=O)Nc1c2c(cc3c1CCC3)CCC2 (stereo not drawn),
> 20,COC(=O)CNC(=O)Nc1c(C(C)C)cccc1C(C)C,
,CCOC(=O)[C@@H](Cc1cnccn1)NC(=O)Nc1c2c(cc3c1CCC3)CCC2,Papp [4]: 13.9 ×10⁻⁶ cm/s; remaining at 1 h [5]: 0%; remaining at 1 h [6]: 79.2%

# Reference: ChEMBL document CHEMBL4699510, “Discovery of a series of ester-substituted NLRP3 inflammasome inhibitors” (Bioorg Med Chem Lett, 2020)
